High-throughput results from PubChem.
Compounds with a hit are over-represented: about 4.5% of the library has one in this group of screens.
OX1R antag-1 = blocks the human orexin 1 receptor; O43613; CHO/OX1R cells, Fluo-8 calcium fluorescence, orexin A; inhibition, % at 5 µM; 330,000 tested, 0.43% active; AID 434989;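 active = inhibition above its plate's threshold, mean inhibition of all tested compounds on the plate plus 3 SD, cut at about 37% in these data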
Target sequence (O43613 whole entry, looked up): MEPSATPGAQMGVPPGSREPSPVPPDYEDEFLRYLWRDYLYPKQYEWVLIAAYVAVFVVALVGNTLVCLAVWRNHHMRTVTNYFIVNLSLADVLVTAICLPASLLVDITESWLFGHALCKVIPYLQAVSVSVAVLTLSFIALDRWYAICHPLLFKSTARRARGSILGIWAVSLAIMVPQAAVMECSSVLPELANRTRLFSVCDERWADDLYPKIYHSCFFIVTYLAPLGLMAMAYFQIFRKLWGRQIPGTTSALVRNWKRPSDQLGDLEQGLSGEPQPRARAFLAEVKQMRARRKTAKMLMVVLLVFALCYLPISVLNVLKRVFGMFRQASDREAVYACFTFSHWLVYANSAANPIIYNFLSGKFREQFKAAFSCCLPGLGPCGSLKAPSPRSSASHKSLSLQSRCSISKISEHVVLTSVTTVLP
GPR7 antagonist = blocks human GPR7 receptor signaling. GPR7-expressing cells, fluorescence antagonist assay. inhibition, % at 4.4 µM. 290,000 tested, 1.1% active; in the data active = inhibition above about 16%, passing the limit was not always enough;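 also: cells stimulated with the agonist NPW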
Target sequence (P48145 whole entry, looked up): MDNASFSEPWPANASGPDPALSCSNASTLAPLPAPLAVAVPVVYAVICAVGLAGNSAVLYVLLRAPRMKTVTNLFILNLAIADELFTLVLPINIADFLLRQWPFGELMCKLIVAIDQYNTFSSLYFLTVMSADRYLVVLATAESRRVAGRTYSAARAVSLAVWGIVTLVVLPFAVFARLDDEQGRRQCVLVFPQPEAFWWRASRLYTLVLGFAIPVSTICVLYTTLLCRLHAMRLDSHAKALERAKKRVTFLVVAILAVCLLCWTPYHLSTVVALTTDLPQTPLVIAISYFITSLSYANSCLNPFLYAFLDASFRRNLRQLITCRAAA
TAAR1 ag = agonists of human TAAR1. CHO RD-HGA16 TAAR1, Fluo-8 calcium fluorescence; vehicle wells 0%, saturating PEA agonist 100%. activation, % at 3 µM. 360,000 tested, 0.99% active;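 active = activation above the mean activation of all test compounds in the run plus 3 SD, cut at about 38% in these data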
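Assay system: CHO-derived RD-HGA16 cells with stable Gα16 and human TAAR1; timing: 17-24 h seeding, 75 min 37 °C dye, 30 min RT; read-out: % activation from peak over basal fluorescence ratio, DMSO-to-PEA scaled; measured by: kinetic Fluo-8 calcium fluorescence; benchmarks: low control DMSO, high control PEA (EC100); doses: 3 µM single concentration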
OX1R antag-2 = OX1R (human) antagonism. AID 485270. inhibition, % at 6.6 µM. O43613. OX1R-expressing cells, FRET antagonist read-out. 330,000 tested, 1.8% active; in the data active = inhibition mostly above about 38%, no sharp cut-off; inactive = mostly below about 40%
CHO parental Ca = signal in parental CHO cells, OX1R antagonist counter-screen | parental CHO-K1, ATP-induced calcium, Fluo-8 fluorescence | inhibition, % at 5.6 µM | 330,000 tested, 0.63% active;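 active = inhibition above that plate's mean sample inhibition plus 3 SD, cut at about 26% in these data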
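material = parental CHO cells | also added = ATP as calcium-mobilizing challenge | dosing = single point at 5.6 µM | detection = intracellular calcium via Fluo-8 no-wash fluorescent dye | read-out = % inhibition | benchmarks = low control ATP plus DMSO, high control DMSO only | repeats = one well per compound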
TAAR1 antagonist = antagonists of human TAAR1; AID 624466; 360,000 tested, 1.5% active; inhibition, % at 3 µM; Q96RJ0; CHO RD-HGA16 TAAR1, Fluo-8 calcium fluorescence, antagonist;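 active = inhibition above a per-plate cutoff, the mean inhibition of test compounds on that plate plus 3 SD, cut at about 49% in these data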
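System: RD-HGA16 CHO cells with stable hTAAR1 and Gα16 | Probe or stimulus: EC80 β-phenethylamine stimulus | Dosing: 3 µM, single point | Times: Dye loading 75 min at 37 °C, then 30 min room temperature | Measured by: Fluo-8 calcium-sensitive fluorescence | Read-out basis: % inhibition of agonist calcium response | Replicates: n of 1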
TAAR1 ag confirm = human TAAR1 agonism, confirmed; shares compounds with TAAR1 ag; CHO RD-HGA16 TAAR1, Fluo-8 calcium fluorescence; scaled: DMSO 0%, maximal phenethylamine 100%; activation, % at 3 µM; 2,400 tested, 82% active; AID 651783;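 active = activation above a cutoff set at the run's mean compound activation plus 3 SD, cut at about 39% in these data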
Ga16 nonsel ag = nonselective agonist in parental cells, TAAR1 agonist counter-screen; AID 651787; activation, % at 3 µM; shares compounds with TAAR1 ag; 2,400 tested, 50% active; CHO-Ga16 parental, Fluo-8 calcium fluorescence; normalized to maximal ATP response, DMSO zero;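 active = activation above the run cutoff, the mean activation over all tested wells plus 3 SD, cut at about 12% in these data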
TAAR1 desens = counter-screen for human TAAR1 agonists: agonists that desensitize TAAR1; shares compounds with TAAR1 ag; CHO RD-HGA16 hTAAR1, Fluo-8 calcium, beta-PEA response inhibition; inhibition, % at 3 µM; 2,400 tested, 46% active; AID 651951;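 active = inhibition above the run cutoff, the mean inhibition of all test compounds plus 3 SD, cut at about 49% in these data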;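 also: beta-PEA stimulus applied at its EC80; loss of beta-PEA calcium signal after compound pretreatment read as receptor desensitization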
Ga16 antag count = nonselective Ga16 antagonism, counter-screen | shares compounds with TAAR1 ag | CHO-Ga16 ATP-induced calcium, Fluo-8 fluorescence | inhibition, % at 3 µM | 2,400 tested, 39% active;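 active = inhibition above the plate's mean compound inhibition plus 3 SD, computed per plate, cut at about 22% in these data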
A number is an active result.

Screening COc1ccc(NS(=O)(=O)c2ccc(-n3nnc4ccccc43)c([N+](=O)[O-])c2)cc1 returned OX1R antag-1 inactive, GPR7 antagonist inactive, TAAR1 ag 52, OX1R antag-2 inactive, CHO parental Ca inactive, TAAR1 antagonist inactive, TAAR1 ag confirm 72, Ga16 nonsel ag 39, TAAR1 desens 50 and Ga16 antag count 40.
Screening CCOC(=O)CN1C(=O)N2C[C@H]3CON(C)[C@H]3C[C@H]2c2ccccc21 returned TAAR1 ag inactive and TAAR1 antagonist inactive.
For Cc1cc(C)c2nc(N3CCN(C)CC3)c(C#N)cc2c1 the results were OX1R antag-1 inactive, GPR7 antagonist inactive, TAAR1 ag 49, OX1R antag-2 inactive, CHO parental Ca inactive, TAAR1 antagonist inactive, TAAR1 ag confirm 54, Ga16 nonsel ag inactive, TAAR1 desens inactive and Ga16 antag count inactive.
Screening Cc1cc(C(=O)COC(=O)c2ccc(NC(=O)CC#N)cc2)c(C)n1CCc1ccc(F)cc1 returned OX1R antag-1 inactive, TAAR1 ag 55, OX1R antag-2 inactive, CHO parental Ca inactive, TAAR1 antagonist inactive, TAAR1 ag confirm 82, Ga16 nonsel ag inactive, TAAR1 desens 77 and Ga16 antag count 30.
For CCN(CC)S(=O)(=O)c1cccc(C(=O)N[C@H](C(=O)Nc2nc3ccc(F)cc3s2)C(C)C)c1 the results were OX1R antag-1 inactive, GPR7 antagonist inactive, TAAR1 ag inactive, OX1R antag-2 inactive, CHO parental Ca inactive and TAAR1 antagonist inactive.
For C/C(NCCc1ccc(O)cc1)=C1/CCOC1=O the results were TAAR1 ag 83, TAAR1 antagonist 83, TAAR1 ag confirm 91, Ga16 nonsel ag inactive, TAAR1 desens 69 and Ga16 antag count inactive.
Screening C/C(=N\NC(=O)Cc1ccc(Cl)cc1)c1cccnc1 returned GPR7 antagonist inactive, TAAR1 ag inactive and TAAR1 antagonist inactive.
O=C(NC1CCCCCCC1)c1cc(COc2ccc3ncccc3c2)on1 was read as GPR7 antagonist inactive, TAAR1 ag inactive and TAAR1 antagonist inactive.
Cn1cc(CN2CCc3ccccc3C2)c2ccccc21 was read as OX1R antag-1 inactive, GPR7 antagonist inactive, TAAR1 ag 67, OX1R antag-2 inactive, CHO parental Ca inactive, TAAR1 antagonist inactive, TAAR1 ag confirm 85, Ga16 nonsel ag inactive, TAAR1 desens inactive and Ga16 antag count inactive.
C[C@H](CO)N1C[C@H](C)[C@@H](CN(C)S(=O)(=O)c2cccs2)Oc2ccc(NS(=O)(=O)c3ccc(F)cc3)cc2C1=O was read as OX1R antag-1 inactive, TAAR1 ag inactive, OX1R antag-2 inactive, CHO parental Ca inactive and TAAR1 antagonist inactive.
`O=C1/C(=C\c2cccc(O)c2O)SC(=S)N1Cc1ccccc1` gave OX1R antag-1 inactive, GPR7 antagonist inactive, TAAR1 ag 50, OX1R antag-2 inactive, CHO parental Ca inactive, TAAR1 antagonist inactive, TAAR1 ag confirm inactive, Ga16 nonsel ag 18, TAAR1 desens inactive and Ga16 antag count 29.
COc1cccc(C=NNc2nnc(NN=Cc3cccc(OC)c3OC)c3ccccc23)c1OC was read as TAAR1 ag inactive and TAAR1 antagonist inactive.
For O=C(COc1ccc(Cl)cc1Cl)Nc1ccc(CN2CCCCC2)cc1 the results were OX1R antag-1 inactive, GPR7 antagonist inactive, TAAR1 ag 51, OX1R antag-2 inactive, CHO parental Ca inactive, TAAR1 antagonist inactive, TAAR1 ag confirm 84, Ga16 nonsel ag 40, TAAR1 desens inactive and Ga16 antag count 27.
For CCOc1ccccc1CN1CCNC(=O)C1CC(=O)N(C)CCc1ccccn1 (stereo not drawn) the results were OX1R antag-1 inactive, GPR7 antagonist inactive, TAAR1 ag 54, OX1R antag-2 inactive, CHO parental Ca inactive, TAAR1 antagonist inactive, TAAR1 ag confirm 60, Ga16 nonsel ag inactive, TAAR1 desens inactive and Ga16 antag count inactive.
Screening Cc1nnc(SCC(=O)NCCC2=CCCCC2)[nH]c1=O returned OX1R antag-1 inactive, TAAR1 ag 74, OX1R antag-2 inactive, CHO parental Ca inactive, TAAR1 antagonist 69, TAAR1 ag confirm 95, Ga16 nonsel ag inactive, TAAR1 desens 88 and Ga16 antag count inactive.
For CC12CCC(C(=O)N/N=C/c3ccc(O)cc3)(OC1=O)C2(C)C (stereo not drawn) the results were OX1R antag-1 inactive, GPR7 antagonist inactive, TAAR1 ag inactive, OX1R antag-2 inactive, CHO parental Ca inactive and TAAR1 antagonist inactive.
`Cc1ccc(-c2ccc(CN3C(C)C(=O)N(Cc4cn(CCC5OCCO5)nn4)CCS3(=O)=O)cc2)cc1` (stereo not drawn) gave TAAR1 ag inactive and TAAR1 antagonist inactive.
For O=C(CSc1nccn1Cc1ccco1)Nc1ccccc1C(F)(F)F the results were OX1R antag-1 inactive, GPR7 antagonist inactive, TAAR1 ag inactive, OX1R antag-2 inactive, CHO parental Ca inactive and TAAR1 antagonist inactive.
Screening O=C(Cc1ccc(-n2cccc2)cc1)NCc1ccccc1Cl returned OX1R antag-1 inactive, GPR7 antagonist inactive, TAAR1 ag 76.7, OX1R antag-2 inactive, CHO parental Ca inactive, TAAR1 antagonist 50.2, TAAR1 ag confirm inactive, Ga16 nonsel ag inactive, TAAR1 desens inactive and Ga16 antag count inactive.
For OC[C@@H]1CN(CCN2CCOCC2)C[C@H](n2cnc3c(NC4CC4)ncnc32)O1 the results were TAAR1 ag inactive and TAAR1 antagonist inactive.
For Cc1nn(-c2ccccc2)c(Cl)c1C(=O)NCC(=O)O the results were OX1R antag-1 inactive, GPR7 antagonist inactive, TAAR1 ag inactive, OX1R antag-2 inactive, CHO parental Ca inactive and TAAR1 antagonist inactive.
